Entries after “also recorded” stand apart in the source; their conditions may differ.
Legend:
A549 cells = experiment: Antiproliferative assay; format: cell-based, human; conditions: read-out: growth inhibition IC50, A549; A549, 72 h
Summary of the method: (§1)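 Seeded at 5 × 10^3 cells/well and grown 24 h. Medium then replaced with fresh medium holding test compound at a range of concentrations; DMSO below 0.25%. Incubated at 37 °C for 72 h. Resazurin added for 2 h, then fluorescence read at ex 560 / em 590 nm.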

HeLa cells [1] = experiment: Antiproliferative assay; format: cell-based, human; conditions: read-out: growth inhibition IC50, HeLa, 72 h
Summary of the method: as §1

MDA-MB-231 cells [2] = experiment: Antiproliferative assay; format: cell-based, human; conditions: read-out: growth inhibition IC50, MDA-MB-231; MDA-MB-231, 72 h
Summary of the method: as §1

[3] = Mouse plasma concentrations after single oral dose; format: in vivo; conditions: mice, single oral dose 5 mg/kg
Summary of the method: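 Female C57BL/6 mice dosed once by oral gavage at 5 mg/kg, test compound dissolved in ethanol and given in PBS. Blood drawn from orbital sinus at 1, 3, 6 and 24 h after dosing. Each group of mice sampled only once.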

bovine brain tubulin = experiment: Tubulin polymerization assay in vitro; format: biochemical; conditions: compared to vehicle
HeLa cells [4] = experiment: Immunofluorescence of interphase microtubules, HeLa; format: cell-based, human; conditions: 1 μM, 24 h
Summary of the method: (§2)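 Cells grown on chamber slides and exposed to DMSO vehicle or test compound, then fixed in 3.7% formaldehyde and permeabilised for 4 min with 0.1% Triton X-100 in PBS. Blocked 1 h in PBS/1% BSA with calf serum. Stained with mouse anti-β-tubulin (1:200), then Alexa 488 goat anti-mouse (1:200) for 2 h at room temperature. Imaged by fluorescence microscopy.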

[5] = tested on: chick embryo chorioallantoic membrane; experiment: Chick embryo chorioallantoic membrane; format: in vivo; conditions: collagen plug with bFGF + VEGF (BV), scored 4 days after treatment
Summary of the method: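 Fertilized chick eggs incubated 3 days at 37.5 °C, then shell-free in covered weighboats for 10 more days. Collagen onplants (2.1 mg/mL rat tail collagen, 10 ng/plug bFGF, 30 ng/plug VEGF) with or without test compound placed on CAM over nylon mesh; four per egg, at least three eggs. After 4 days, plugs on surviving embryos imaged and scored blind 0–3; means ± SEM.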

[6] = tested on: colchicine binding site of tubulin; experiment: Competitive LC-MS/MS binding assay, colchicine binding site; conditions: colchicine 1.2 μM, tubulin 1.3 mg/mL, 37 °C, 1 h; highest value reached
MDA-MB-231 cells [7] = experiment: Immunofluorescence of interphase microtubules, MDA-MB-231; format: cell-based, human; conditions: 1 μM, 24 h
Summary of the method: as §2

IC50 (A549 cells)	IC50 (HeLa cells [1])	IC50 (MDA-MB-231 cells [2])	plasma concentration at 6 h [3]	plasma concentration at 24 h [3]	relative binding capacity, % of colchicine binding [6]	peak plasma concentration [3]	Compound	inhibition of tubulin polymerization (bovine brain tubulin; compound at 10 μM)	effect on interphase microtubule network (HeLa cells [4])	inhibition of new vessel growth (angiogenesis score, scale 0-3) [5]	effect on interphase microtubule network (MDA-MB-231 cells [7])	inhibition of tubulin polymerization (bovine brain tubulin; compound at 1 μM)
> 100000 nM	> 25000 nM	> 100000 nM					5-Bromo-2-(2,4-dimethoxyphenyl)pyridine [2f]					
> 25000 nM	14000 ± 300 nM	12050 ± 20 nM					5-Bromo-2-(3,4,5-trimethoxyphenyl)pyridine [2e]					
			no longer detectable	no longer detectable	78%		COc1ccc(/C=C\c2cc(OC)c(OC)c(OC)c2)cc1O [CA-4, Combretastatin-A4, reference compound]	nearly completely blocked tubulin polymerization	very similar loss of the microtubule network	inhibition of new vessel growth	very similar loss of the microtubule network	
						lower peak concentrations than CA-4	COc1ccc(-c2cccc(-c3ccc(OC)cc3OC)n2)cc1 [4h, 2-(2,4-Dimethoxyphenyl)-6-(4-methoxyphenyl)pyridine]	remained ineffective against tubulin polymerization	dramatic reduction of the interphase microtubule network	inhibition of new vessel growth	dramatic reduction of the interphase microtubule network	failed to inhibit tubulin polymerization
330 ± 10 nM	34 ± 2 nM	34 ± 4 nM					2-(2,4-Dimethoxyphenyl)-6-(2,5-dimethoxyphenyl)pyridine [4m]					
2640 ± 380 nM	4.7 ± 0.9 nM	69 ± 2.8 nM				lower peak concentrations than CA-4	2-Methoxy-5-(6-(3,4,5-trimethoxyphenyl)pyridine-2-yl)phenol [4t]	32%		inhibition of new vessel growth; also recorded: scored significantly lower than the positive control (BV)		failed to inhibit tubulin polymerization
			dropping rapidly	below detection limit			COc1ccc(-c2cccc(-c3ccc(OC)c(O)c3)n2)c(OC)c1 [4s, 5-(6-(2,4-Dimethoxyphenyl)pyridine-2-yl)-2-methoxyphenol]			inhibition of new vessel growth; also recorded: scored significantly lower than the positive control (BV)		failed to inhibit tubulin polymerization
